From ChEMBL document CHEMBL1153427, “1-Sulfonyl-4-acylpiperazines as selective cannabinoid-1 receptor (CB1R) inverse agonists for the treatment of obesity” (J Med Chem, 2009)

Assays:
[1] = target: Voltage-gated inwardly rectifying potassium channel KCNH2 (Homo sapiens, UniProt Q12809); test: Inhibition of human ERG by MK-0499 binding assay
Cannabinoid receptor 2 = Cannabinoid receptor 2 (Homo sapiens, UniProt P34972); test: Displacement of [3H]CP-55940 from human recombinant CB2R expressed in CHO cells; type: cell-based
Outline: (§1)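 Radioligand competition used 0.5 nM [³H]CP55940 with recombinant human CB1R-CHO or CB2R-CHO membranes. Bound and free ligand were separated by filtration, and IC₅₀ came from nonlinear curve fitting.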

Cannabinoid receptor 1 [2] = target: T1, Cannabinoid receptor 1 (Homo sapiens, UniProt P21554); test: Displacement of [3H]CP-55940 from human recombinant CB1R expressed in CHO cells; type: cell-based; outline: as §1
Rattus norvegicus [3] = test: Reduction of body weight in diet induced obese Sprague-Dawley rat at 3 mg/kg, po; type: functional
Outline: (§2)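 Male DIO rats were acclimated at least 3 days in an automated food-intake system, where computer-linked balances logged grams of food eaten every 5 min. They were fed milled MHF diet throughout. Compound or vehicle (10% Tween-80 in water) was given by oral gavage 1 h before dark-cycle onset. Overnight food intake and body-weight change were measured against vehicle, with significance set at P < 0.05.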

[4] = Half life in Sprague-Dawley rat at 1 mg/kg, iv and 2 mg/kg, po; type: ADME, organism-based; details: in vivo
Outline: (§3)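 Male Sprague-Dawley rats received 1 mpk intravenously or 2 mpk orally. Blood was drawn at various time points into lithium heparin and centrifuged, and plasma was stored at -70 °C. Plasma was extracted by protein precipitation and analysed by LC-MS/MS.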

Cannabinoid receptor 1 [5] = target: T1, Cannabinoid receptor 1; test: Inverse agonist activity at human recombinant CB1R expressed in CHO cells assessed as increase in forskolin-stimulated cAMP level; type: functional, cell-based
Outline: (§4)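 Recombinant CB1R-CHO cells were incubated with test compound across a range of concentrations, plus forskolin and the phosphodiesterase inhibitor IBMX. Buffer was Earle's balanced salt solution with 5 mM MgCl₂, 10 mM HEPES pH 7.3 and 1 mg/mL BSA, for 30 min at room temperature, with cAMP read out.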

Cannabinoid receptor 1 [6] = target: T2, Cannabinoid receptor 1 (Rattus norvegicus, UniProt P20272); test: Displacement of [3H] SR-141716 from rat recombinant CB1R expressed in CHO cells; type: cell-based
Cannabinoid receptor 1 [7] = target: T2, Cannabinoid receptor 1; test: Antagonist activity at rat recombinant CB1R expressed in CHO cells assessed as inhibition of methanandamide-stimulated cAMP level; type: functional, cell-based
Outline: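 Antagonist mode of the forskolin-stimulated cAMP assay in CB1R-CHO cells. Methanandamide at 300 nM was the agonist challenge, and IC₅₀ was determined across test-compound concentrations. Percent inhibition was also recorded at a single 2 µM test concentration.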

[8] = Plasma clearance in Sprague-Dawley rat at 1 mg/kg, iv and 2 mg/kg, po; type: ADME, organism-based; outline: as §3
[9] = Ratio of drug level in brain to plasma in Sprague-Dawley rat at 1 mg/kg, iv and 2 mg/kg, po after 4 hrs; type: ADME, organism-based
[10] = Volume of distribution at steady state in Sprague-Dawley rat at 1 mg/kg, iv and 2 mg/kg, po; type: ADME, organism-based; details: in vivo, read-out: Vdss; outline: as §3
[11] = Bioavailability in Sprague-Dawley rat at 1 mg/kg, iv and 2 mg/kg, po; type: ADME, organism-based; details: in vivo; outline: as §3
Cannabinoid receptor 1 [12] = target: T2, Cannabinoid receptor 1; test: Agonist activity at rat recombinant CB1R expressed in CHO cells assessed as inhibition of forskolin-stimulated cAMP level; type: functional, cell-based; outline: as §4
Cannabinoid receptor 1 [13] = target: T2, Cannabinoid receptor 1; test: Displacement of [3H]CP-55940 from rat recombinant CB1R expressed in CHO cells; type: cell-based
[14] = Ratio of drug level in brain to plasma in Sprague-Dawley rat at 1 mg/kg, iv and 2 mg/kg, po over 0.25 to 4 hrs; type: ADME, organism-based
Outline: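 Male Sprague-Dawley rats got 1 mpk iv for brain penetration and were euthanised by CO₂ 1 h later. Whole brain was frozen on dry ice, and blood was taken by cardiac puncture into lithium heparin. PK arms were dosed 1 mpk iv and 2 mpk po, with blood sampled at several time points. Plasma and brain homogenate were extracted by protein precipitation and analysed by LCMS².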

Rattus norvegicus [15] = test: Reduction of overnight food intake in diet induced obese Sprague-Dawley rat at 3 mg/kg, po; type: functional; design: scale not given: the % may be the effect or the level left; outline: as §2
Cannabinoid receptor 1 [16] = target: T1, Cannabinoid receptor 1; test: Displacement of [3H]SR141716 from human recombinant CB1R expressed in CHO cells; type: cell-based
Cannabinoid receptor 1 [17] = target: T1, Cannabinoid receptor 1; test: Agonist activity at human recombinant CB1R expressed in CHO cells assessed as inhibition of forskolin-stimulated cAMP level; type: functional, cell-based; outline: as §4
[18] = Plasma clearance in rhesus monkey; type: ADME, organism-based, Macaca mulatta
[19] = Bioavailability in dog; type: ADME, organism-based, Canis lupus familiaris; details: in vivo
Cytochrome P450 2C8 = target: T3, Cytochrome P450 2C8 (Homo sapiens, UniProt P10632); test: Inhibition of CYP2C8; type: ADME
T3 sequence (P10632 whole entry): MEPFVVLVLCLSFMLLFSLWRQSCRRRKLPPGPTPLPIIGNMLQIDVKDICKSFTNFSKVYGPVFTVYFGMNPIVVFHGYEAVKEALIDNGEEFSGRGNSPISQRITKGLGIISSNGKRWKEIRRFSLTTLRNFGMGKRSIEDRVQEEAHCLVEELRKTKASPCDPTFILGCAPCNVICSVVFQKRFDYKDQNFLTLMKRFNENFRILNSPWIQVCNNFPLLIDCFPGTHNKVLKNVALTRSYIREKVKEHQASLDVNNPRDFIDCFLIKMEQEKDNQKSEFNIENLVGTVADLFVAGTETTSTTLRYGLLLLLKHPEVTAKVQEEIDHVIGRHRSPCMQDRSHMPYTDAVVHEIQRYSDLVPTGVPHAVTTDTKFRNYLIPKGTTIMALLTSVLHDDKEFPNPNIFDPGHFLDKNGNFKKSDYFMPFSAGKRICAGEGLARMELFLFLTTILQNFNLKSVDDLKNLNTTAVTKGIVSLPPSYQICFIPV

[20] = Half life in dog; type: ADME, organism-based, Canis lupus familiaris; details: in vivo
Cytochrome P450 3A4 = Cytochrome P450 3A4 (Homo sapiens, UniProt P08684); test: Inhibition of CYP3A4; type: ADME
[21] = Oral bioavailability in rhesus monkey; type: ADME, organism-based, Macaca mulatta; details: in vivo
[22] = Half life in rhesus monkey; type: ADME, organism-based, Macaca mulatta; details: in vivo
Cytochrome P450 2C9 = Cytochrome P450 2C9 (Homo sapiens, UniProt P11712); test: Inhibition of CYP2C9; type: ADME
[23] = Volume of distribution at steady state in rhesus monkey; type: ADME, organism-based, Macaca mulatta; details: in vivo, read-out: Vdss
[24] = Cmax in rhesus monkey; type: ADME, organism-based, Macaca mulatta; details: in vivo
[25] = Volume of distribution at steady state in dog; type: ADME, organism-based, Canis lupus familiaris; details: in vivo, read-out: Vdss
Rattus norvegicus [26] = species on record: Rattus norvegicus; test: Reduction of overnight food intake in diet induced obese Sprague-Dawley rat assessed as minimal effective dose; type: functional; details: feed or water, read-out: MED; outline: as §2
[27] = Cmax in Sprague-Dawley rat at 1 mg/kg, iv and 2 mg/kg, po; type: ADME, organism-based; details: in vivo; outline: as §3
[28] = Cmax in dog; type: ADME, organism-based, Canis lupus familiaris; details: in vivo
[29] = Plasma clearance in dog; type: ADME, organism-based, Canis lupus familiaris

T1 sequence (P21554 whole entry): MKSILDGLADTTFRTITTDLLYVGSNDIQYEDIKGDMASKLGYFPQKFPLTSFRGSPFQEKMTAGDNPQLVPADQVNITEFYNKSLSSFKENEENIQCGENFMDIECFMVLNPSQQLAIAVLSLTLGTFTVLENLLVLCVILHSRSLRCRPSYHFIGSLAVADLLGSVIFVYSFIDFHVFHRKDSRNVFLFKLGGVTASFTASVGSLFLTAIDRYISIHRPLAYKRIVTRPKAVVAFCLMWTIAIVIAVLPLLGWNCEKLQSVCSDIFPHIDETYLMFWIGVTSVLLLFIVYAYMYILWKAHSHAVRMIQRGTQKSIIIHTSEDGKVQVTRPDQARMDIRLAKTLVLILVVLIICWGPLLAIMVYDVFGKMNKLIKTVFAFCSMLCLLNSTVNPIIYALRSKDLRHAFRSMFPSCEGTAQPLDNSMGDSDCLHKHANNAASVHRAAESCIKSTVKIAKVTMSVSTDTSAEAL
T2 sequence (P20272 whole entry): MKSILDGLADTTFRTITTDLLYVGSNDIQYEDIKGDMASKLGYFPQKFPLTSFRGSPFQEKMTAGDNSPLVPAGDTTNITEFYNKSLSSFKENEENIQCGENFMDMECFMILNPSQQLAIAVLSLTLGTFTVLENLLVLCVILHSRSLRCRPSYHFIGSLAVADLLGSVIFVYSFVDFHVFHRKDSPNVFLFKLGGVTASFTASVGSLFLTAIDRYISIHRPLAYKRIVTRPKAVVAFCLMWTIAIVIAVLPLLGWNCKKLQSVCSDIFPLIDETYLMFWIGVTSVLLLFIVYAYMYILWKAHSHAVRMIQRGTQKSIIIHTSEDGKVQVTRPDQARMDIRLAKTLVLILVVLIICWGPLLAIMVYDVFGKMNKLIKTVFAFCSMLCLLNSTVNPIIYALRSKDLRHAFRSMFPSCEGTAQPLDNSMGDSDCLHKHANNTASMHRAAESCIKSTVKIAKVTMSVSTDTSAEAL
Chain of Cannabinoid receptor 2 (P34972 whole entry): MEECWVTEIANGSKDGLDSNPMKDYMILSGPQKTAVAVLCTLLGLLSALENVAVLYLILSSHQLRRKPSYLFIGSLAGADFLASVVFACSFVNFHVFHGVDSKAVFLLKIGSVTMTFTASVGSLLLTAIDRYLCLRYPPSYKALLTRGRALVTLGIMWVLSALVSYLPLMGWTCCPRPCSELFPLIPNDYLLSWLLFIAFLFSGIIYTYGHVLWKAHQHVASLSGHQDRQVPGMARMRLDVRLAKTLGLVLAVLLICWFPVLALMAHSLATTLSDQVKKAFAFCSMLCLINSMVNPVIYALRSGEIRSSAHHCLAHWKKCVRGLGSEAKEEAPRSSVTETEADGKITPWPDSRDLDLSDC
Chain of Voltage-gated inwardly rectifying potassium channel KCNH2 (Q12809 whole entry): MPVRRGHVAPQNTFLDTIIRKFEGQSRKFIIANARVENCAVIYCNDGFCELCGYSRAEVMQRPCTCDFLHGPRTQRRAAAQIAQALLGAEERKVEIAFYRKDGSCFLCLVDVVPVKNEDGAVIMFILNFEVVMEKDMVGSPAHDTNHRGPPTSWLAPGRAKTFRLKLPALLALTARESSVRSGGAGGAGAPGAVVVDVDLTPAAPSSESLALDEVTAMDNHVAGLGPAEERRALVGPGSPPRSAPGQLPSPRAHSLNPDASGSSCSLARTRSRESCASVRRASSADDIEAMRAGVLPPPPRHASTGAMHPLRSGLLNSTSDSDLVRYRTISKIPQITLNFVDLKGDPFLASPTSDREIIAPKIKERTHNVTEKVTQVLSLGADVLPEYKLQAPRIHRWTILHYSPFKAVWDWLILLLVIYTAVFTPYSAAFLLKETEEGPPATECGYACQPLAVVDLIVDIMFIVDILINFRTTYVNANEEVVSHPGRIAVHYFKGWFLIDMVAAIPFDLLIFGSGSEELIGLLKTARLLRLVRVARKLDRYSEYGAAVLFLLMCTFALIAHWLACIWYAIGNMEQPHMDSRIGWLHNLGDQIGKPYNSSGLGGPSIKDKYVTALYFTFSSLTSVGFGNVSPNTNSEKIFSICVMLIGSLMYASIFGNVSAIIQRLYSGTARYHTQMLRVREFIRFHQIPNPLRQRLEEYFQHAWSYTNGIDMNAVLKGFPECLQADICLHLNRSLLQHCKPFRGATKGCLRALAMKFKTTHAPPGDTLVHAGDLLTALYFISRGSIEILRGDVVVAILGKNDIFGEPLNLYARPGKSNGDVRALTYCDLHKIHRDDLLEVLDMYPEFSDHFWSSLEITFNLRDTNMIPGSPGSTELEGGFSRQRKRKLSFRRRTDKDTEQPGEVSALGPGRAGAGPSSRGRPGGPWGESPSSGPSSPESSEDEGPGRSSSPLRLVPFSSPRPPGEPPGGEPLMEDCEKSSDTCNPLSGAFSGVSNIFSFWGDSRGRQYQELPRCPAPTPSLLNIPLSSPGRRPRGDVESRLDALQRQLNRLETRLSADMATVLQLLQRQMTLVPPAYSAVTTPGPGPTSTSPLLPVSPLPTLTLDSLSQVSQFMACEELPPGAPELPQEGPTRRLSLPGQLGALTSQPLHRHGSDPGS
Chain of Cytochrome P450 2C9 (P11712 whole entry): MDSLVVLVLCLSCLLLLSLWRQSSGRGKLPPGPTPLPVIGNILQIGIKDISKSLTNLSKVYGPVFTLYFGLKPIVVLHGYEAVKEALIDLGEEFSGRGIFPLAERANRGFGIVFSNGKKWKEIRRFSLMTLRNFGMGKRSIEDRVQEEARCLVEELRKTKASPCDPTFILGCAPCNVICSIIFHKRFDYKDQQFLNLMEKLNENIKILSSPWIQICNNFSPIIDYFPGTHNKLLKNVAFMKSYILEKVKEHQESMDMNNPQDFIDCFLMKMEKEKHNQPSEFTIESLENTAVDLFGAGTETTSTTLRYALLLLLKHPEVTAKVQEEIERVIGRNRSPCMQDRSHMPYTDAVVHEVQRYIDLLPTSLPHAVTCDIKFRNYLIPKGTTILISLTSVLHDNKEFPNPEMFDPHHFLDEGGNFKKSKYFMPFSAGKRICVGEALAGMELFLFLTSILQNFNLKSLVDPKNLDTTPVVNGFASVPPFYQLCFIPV
Chain of Cytochrome P450 3A4 (P08684 whole entry): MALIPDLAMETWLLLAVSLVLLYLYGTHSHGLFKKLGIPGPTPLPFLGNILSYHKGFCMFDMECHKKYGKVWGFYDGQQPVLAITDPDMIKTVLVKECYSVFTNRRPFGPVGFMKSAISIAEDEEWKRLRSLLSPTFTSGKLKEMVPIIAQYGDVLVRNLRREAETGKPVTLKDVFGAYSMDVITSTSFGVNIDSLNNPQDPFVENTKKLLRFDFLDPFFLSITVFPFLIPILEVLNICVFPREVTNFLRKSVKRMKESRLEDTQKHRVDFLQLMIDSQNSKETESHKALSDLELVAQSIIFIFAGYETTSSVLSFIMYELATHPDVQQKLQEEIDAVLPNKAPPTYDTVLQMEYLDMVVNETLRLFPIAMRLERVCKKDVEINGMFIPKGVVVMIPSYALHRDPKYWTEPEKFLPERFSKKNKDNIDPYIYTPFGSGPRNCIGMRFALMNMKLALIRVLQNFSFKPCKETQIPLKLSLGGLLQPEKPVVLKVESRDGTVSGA

O=C([C@@H]1C[C@H]1c1ccc(C(F)(F)F)cc1)N1CCN(S(=O)(=O)c2cc(-c3ccn[nH]3)cc(C(F)(F)F)c2)CC1
IC50 [1]: 500 nM | IC50 (Cannabinoid receptor 2): > 10000 nM | IC50 (Cannabinoid receptor 1 [2]): 0.3 nM | Activity (Rattus norvegicus [3]): -10 g

O=C([C@@H]1C[C@H]1c1ccc(C(F)(F)F)cc1)N1CCN(S(=O)(=O)c2cc(C3CC3)cc(C(F)(F)F)c2)CC1
half-life [4]: 22 h | EC50 (Cannabinoid receptor 1 [5]): 5.8 nM | IC50 (Cannabinoid receptor 1 [6]): 0.2 nM | IC50 (Cannabinoid receptor 1 [7]): 9.2 nM | clearance [8]: 3.7 mL/min/kg | Kp at 4 h [9]: 0.3 | Vd [10]: 5.4 L/kg | IC50 (Cannabinoid receptor 2): > 10000 nM | bioavailability [11]: 74% | IC50 (Cannabinoid receptor 1 [2]): 0.3 nM | EC50 (Cannabinoid receptor 1 [12]): 3.4 nM | IC50 (Cannabinoid receptor 1 [13]): 2.2 nM | Kp [14]: 0.8 | Activity (Rattus norvegicus [15]): -59% | IC50 (Cannabinoid receptor 1 [16]): 0.1 nM | EC50 (Cannabinoid receptor 1 [17]): 5.8 nM | Activity (Rattus norvegicus [3]): -14 g

O=C(Cc1ccc(C(F)(F)F)cc1)N1CCN(S(=O)(=O)c2cc(C3CC3)cc(C(F)(F)F)c2)CC1
EC50 (Cannabinoid receptor 1 [5]): 1 nM | IC50 (Cannabinoid receptor 1 [6]): 11 nM | IC50 (Cannabinoid receptor 1 [7]): 1.9 nM | IC50 (Cannabinoid receptor 2): > 10000 nM | IC50 (Cannabinoid receptor 1 [2]): 1.2 nM | EC50 (Cannabinoid receptor 1 [12]): 0.6 nM | IC50 (Cannabinoid receptor 1 [13]): 27 nM | Kp [14]: 1.1 | Activity (Rattus norvegicus [15]): -40% | IC50 (Cannabinoid receptor 1 [16]): 0.5 nM | Activity (Rattus norvegicus [3]): -2 g

O=C(c1ccc(C(F)(F)F)cc1)N1CCN(S(=O)(=O)c2cc(C3CC3)cc(C(F)(F)F)c2)CC1
half-life [4]: 19 h | IC50 (Cannabinoid receptor 1 [6]): 227 nM | IC50 (Cannabinoid receptor 1 [7]): 77 nM | clearance [8]: 1.9 mL/min/kg | Vd [10]: 2.7 L/kg | bioavailability [11]: 47% | IC50 (Cannabinoid receptor 1 [2]): 58 nM | EC50 (Cannabinoid receptor 1 [12]): 4.4 nM | IC50 (Cannabinoid receptor 1 [13]): 175 nM | Kp [14]: 0.8 | Activity (Rattus norvegicus [15]): -14% | IC50 (Cannabinoid receptor 1 [16]): 47 nM | EC50 (Cannabinoid receptor 1 [17]): 1.3 nM | Activity (Rattus norvegicus [3]): 8 g

O=C([C@@H]1C[C@H]1c1ccc(C(F)(F)F)cc1)N1CCN(S(=O)(=O)c2cc(-c3nnc[nH]3)cc(C(F)(F)F)c2)CC1
clearance [18]: 14.6 mL/min/kg | half-life [4]: 3.8 h | bioavailability [19]: 26% | IC50 (Cytochrome P450 2C8): 15000 nM | clearance [8]: 23.7 mL/min/kg | Kp at 4 h [9]: 0.2 | Vd [10]: 3.8 L/kg | half-life [20]: 8.6 h | IC50 (Cytochrome P450 3A4): 4700 nM | IC50 (Cannabinoid receptor 2): > 10000 nM | bioavailability [21]: < 2% | bioavailability [11]: 31% | IC50 (Cannabinoid receptor 1 [2]): 0.2 nM | half-life [22]: 2 h | IC50 (Cytochrome P450 2C9): 6000 nM | Vd [23]: 2.5 L/kg | Cmax [24]: 3 nM | Vd [25]: 1.1 L/kg | minimal effective dose (Rattus norvegicus [26]): 0.3 mg/kg | Activity (Rattus norvegicus [3]): -14 g | Cmax [27]: 190 nM | Cmax [28]: 210 nM | clearance [29]: 1.4 mL/min/kg

O=C([C@@H]1C[C@H]1c1ccc(C(F)(F)F)cc1)N1CCN(S(=O)(=O)c2cc(C(O)C(F)(F)F)cc(C(F)(F)F)c2)CC1 (mixture of isomers)
IC50 [1]: 60 nM | IC50 (Cannabinoid receptor 2): > 10000 nM | IC50 (Cannabinoid receptor 1 [2]): 1.5 nM | Activity (Rattus norvegicus [3]): -8 g
